Experimental data collected from several papers.
CYP2C9: Cytochrome P450 2C9 (CYP2C9, Homo sapiens, UniProt P11712)
DPP4: Dipeptidyl peptidase 4 (DPP4, Homo sapiens, UniProt P27487)
CYP2C8: Cytochrome P450 2C8 (CYP2C8, Homo sapiens, UniProt P10632)
ENAH: Protein enabled homolog (ENAH, UniProt Q8N8S7)

SMILES	target	assay	test system	setting	measurement	value
C=C(F)C(=O)N1CCN(c2nc(OC[C@@H]3CCCN3C)nc3c2CCN(c2cccc4cccc(Cl)c24)C3)C[C@@H]1CC#N	CYP2C9	enzyme activity, inhibitor	human, liver microsomes	–	Ki	3.2 µM
Cn1c(=O)cc(N2CCC(N)CC2)n(Cc2nc3ccccc3c(=O)n2-c2ccc(F)c(Cl)c2)c1=O	DPP4	enzyme activity, inhibitor	–	–	IC50	35.7 µM
COc1cc(O)c2c(c1)C(=O)c1cc(C)cc(O)c1C2=O	CYP2C9	enzyme activity, inhibitor	human, liver microsomes	pH 7.4	Ki	3.69 µM
CO[C@]1(C(=O)N[C@@H](C)c2ccc(-n3cc(F)cn3)nc2)CC[C@H](c2nc(C)cc(Nc3cc(C)[nH]n3)n2)CC1	CYP2C8	enzyme activity, inhibitor	human, liver microsomes	–	Ki	9.6 µM
Cn1nc2c(=O)n(C3CC3)cnc2c1[C@](O)(c1cnc(C(F)(F)F)c(Cl)c1)C(F)(F)F	CYP2C8	enzyme activity, inhibitor	human, liver microsomes	pH 7.4	IC50	> 20 µM
CC[C@H](C)[C@H](NC(=O)[C@H](Cc1c[nH]cn1)NC(=O)[C@@H](N)CCC(=O)O)C(=O)N1CCC[C@H]1C(=O)N1CCC[C@H]1C(=O)N1CCC[C@H]1C(=O)N1CCC[C@H]1C(=O)N[C@@H](CCCNC(=N)N)C(=O)N1CCC[C@H]1C(=O)N1CCC[C@H]1C(=O)N[C@@H](CCCCN)C(=O)N[C@@H](CCCNC(=N)N)C(=O)O	ENAH	binding, FP	–	–	Kd	13 µM
CC[C@@](N)(c1cnc(C(F)(F)F)c(Cl)c1)c1c2ncn(C3CC3)c(=O)c2nn1C	CYP2C9	enzyme activity, inhibitor	human, liver microsomes	pH 7.4	IC50	> 20 µM
Cn1c(=O)cc(N2CCC(N)CC2)n(Cc2nc3ccc(Br)cc3c(=O)n2-c2cccc(F)c2)c1=O	DPP4	enzyme activity, inhibitor	–	–	IC50	22.1 µM
CN(C)c1ncnc2c1ncn2[C@@H]1O[C@H](CCl)[C@@H](NC(=O)[C@H](CSC(c2ccccc2)c2ccccc2)NC(=O)OC(C)(C)C)[C@H]1O	Aminopeptidase N (ANPEP, Homo sapiens, UniProt P15144)	enzyme activity, inhibitor, fluorescence	–	–	IC50	> 100 µM
Cn1cncc1[C@@](N)(c1ccc(Cl)cc1)c1ccc2c(c1)c(-c1cccc(Cl)c1)cc(=O)n2C	CYP2C9	enzyme activity, inhibitor	human, liver microsomes	–	Ki	0.35 µM
Cn1nc2c(=O)n(C3CC3)ccc2c1[C@](O)(c1cnc(C(F)(F)F)c(Cl)c1)C(F)(F)F	CYP2C8	enzyme activity, inhibitor	human, liver microsomes	pH 7.4	IC50	> 20 µM
Cn1c(=O)cc(N2CCC(N)CC2)n(Cc2nc3ccc(Br)cc3c(=O)n2-c2ccc(Br)cc2)c1=O	DPP4	enzyme activity, inhibitor	–	–	IC50	11.2 µM
CSCC[C@H](NC(=O)[C@H](CCC(=O)O)NC(=O)[C@H](CS)NC(=O)[C@H](CO)NC(=O)[C@H](CC(C)C)NC(=O)[C@H](CCC(=O)O)NC(=O)[C@@H](N)CCC(=O)O)C(=O)N[C@@H](CCC(=O)O)C(=O)NCC(=O)N[C@@H](CC(N)=O)C(=O)N[C@@H](CC(C)C)C(=O)N[C@@H](CCC(=O)O)C(=O)N[C@@H](Cc1c[nH]cn1)C(=O)N[C@@H](CC(C)C)C(=O)N1CCC[C@H]1C(=O)N1CCC[C@H]1C(=O)N1CCC[C@H]1C(=O)N1CCC[C@H]1C(=O)N[C@@H](CCSC)C(=O)N[C@@H](CCC(=O)O)C(=O)N[C@H](C(=O)N[C@@H](CC(C)C)C(=O)N[C@@H](CCSC)C(=O)N[C@@H](CC(=O)O)C(=O)N[C@@H](CCCCN)C(=O)N[C@@H](CO)C(=O)N[C@@H](Cc1ccccc1)C(=O)N[C@@H](C)C(=O)N[C@@H](CO)C(=O)N[C@@H](CC(C)C)C(=O)N[C@@H](CCC(=O)O)C(=O)N[C@@H](CO)C(=O)N1CCC[C@H]1C(=O)N[C@@H](CCC(=O)O)C(=O)N[C@@H](CO)C(=O)O)C(C)C	ENAH	binding, fluorescence	–	–	Kd	3.1 µM
